Data taken from ChEMBL document CHEMBL1124232, “Synthesis and biological activities of 4-O-(difluoromethyl)-5-substituted-uracil nucleoside analogues” (J Med Chem, 1988).

Legend:
Human alphaherpesvirus 1 [1] = test: Ability to reduce plaque formation of herpes simplex virus type 1 (HSV-1) by 50% in human embryonic lung fibroblast (HELF) cell cultures; type: functional; conditions: Human alphaherpesvirus 1, HELF; read-out: ID50 (the source's name)
Summary of the method: (§1)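 HELF confluent monolayers infected 1 h at 37 °C (about 50–100 plaques per bottle) with HSV-1 clinical isolate strain 77 or TK-deficient HSV-1 B 2006. Then 0.5% w/v methocel overlay with 10% fetal calf serum plus compound, 3 days at 37 °C. Neutral red staining; ID50 in µmol/L read graphically as 50% plaque-number reduction.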

[2] = Minimum concentration not causing a microscopically detectable cytotoxic alteration of normal human embryonic lung fibroblast (HELF) morphology
Summary of the method: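 Semiconfluent HELF monolayers, 24 h post-seeding, exposed 3 days at 37 °C to compound up to 1 mmol/L. Microscopic comparison with untreated controls; toxicity signs were cell detachment, monolayer destruction, or cells remaining semiconfluent. Value is the lowest concentration showing no detectable morphological alteration.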

Human alphaherpesvirus 2 = test: Ability to reduce plaque formation of herpes simplex virus type 2 (HSV-2) by 50% in human embryonic lung fibroblast (HELF) cell cultures; type: functional; conditions: Human alphaherpesvirus 2, HELF; read-out: ID50 (the source's name)
Summary of the method: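 Clinical isolate HSV-2 strain 74 adsorbed 1 h at 37 °C onto confluent HELF monolayers, aiming at 50–100 plaques per bottle. Compound added in methocel (0.5% w/v) overlay containing 10% FCS; 2 days at 37 °C. Plaques visualised with neutral red. ID50 in µmol/L determined graphically as the concentration halving plaque counts.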

[3] = Inhibitory dose for HELF cell proliferation during 3-day treatment period; type: functional; conditions: Homo sapiens, 72 h, read-out: ID50 (the source's name)
Human alphaherpesvirus 3 = test: Ability to reduce plaque formation of varicella zoster virus (VZV) by 50% in human embryonic lung fibroblast (HELF) cell cultures; type: functional; conditions: Human alphaherpesvirus 3, HELF; read-out: ID50 (the source's name)
Summary of the method: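 Fresh clinical VZV isolate, strain 3/S.H., in HELF cells. Plaques counted 5–6 days post-infection. ID50 is the concentration reducing plaque formation by 50%.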

Human betaherpesvirus 5 = test: Ability to reduce plaque formation of human cytomegalovirus (HCMV) by 50% in human embryonic lung fibroblast (HELF) cell cultures; type: functional; conditions: Human betaherpesvirus 5, HELF; read-out: ID50 (the source's name)
Summary of the method: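 Plaque reduction in HELF cells with laboratory HCMV strain Davis, plaques scored 8–12 days post-infection. ID50 is the concentration cutting plaque formation by 50%.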

Human alphaherpesvirus 1 [4] = test: Ability to reduce plaque formation of TK deficient herpes simplex virus type 1(HSV-1) by 50% in human embryonic lung fibroblast (HELF) cell cultures; type: functional; conditions: Human alphaherpesvirus 1, HELF; read-out: ID50 (the source's name); summary of the method: as §1

## CCc1cn([C@H]2C[C@H](O)[C@@H](CO)O2)c(=O)nc1OC(F)F
Human alphaherpesvirus 1 [1]
  IC50: > 1000 µM
[2]
  Toxicity: > 1000 µM
Human alphaherpesvirus 2
  IC50: > 1000 µM

## O=c1[nH]c(=O)n(C2O[C@H](CO)[C@@H](O)[C@@H]2O)cc1I (some centres not stated)
Human alphaherpesvirus 1 [1]
  IC50: 51 µM
[2]
  Toxicity: > 500 µM
Human alphaherpesvirus 2
  IC50: 70 µM

## O=c1nc(OC(F)F)ccn1[C@@H]1O[C@H](CO)[C@@H](O)[C@@H]1O
Human alphaherpesvirus 1 [1]
  IC50: 430 µM
[2]
  Toxicity: > 1000 µM
Human alphaherpesvirus 2
  IC50: > 1000 µM

## O=c1[nH]c(=O)n([C@H]2C[C@H](O)[C@@H](CO)O2)cc1Br [BROXURIDINE]
Human alphaherpesvirus 1 [1]
  IC50: 0.8 µM
[2]
  Toxicity: > 1000 µM
Human alphaherpesvirus 2
  IC50: 1.4 µM

## O=c1nc(OC(F)F)c(Br)cn1[C@H]1C[C@H](O)[C@@H](CO)O1
Human alphaherpesvirus 1 [1]
  IC50: 130 µM
[2]
  Toxicity: > 500 µM
Human alphaherpesvirus 2
  IC50: > 500 µM

## O=c1[nH]c(=O)n([C@@H]2O[C@H](CO)[C@@H](O)[C@H]2O)cc1/C=C/Br
Human alphaherpesvirus 1 [1]
  IC50: 0.115 µM
Human alphaherpesvirus 2
  IC50: 49 µM
[3]
  IC50: > 1000 µM

## O=c1[nH]c(=O)n([C@@H]2O[C@H](CO)[C@@H](O)[C@@H]2O)cc1Br
Human alphaherpesvirus 1 [1]
  IC50: 1.35 µM
[2]
  Toxicity: > 1000 µM
Human alphaherpesvirus 2
  IC50: 7.9 µM

## O=c1nc(OC(F)F)c(I)cn1[C@@H]1O[C@H](CO)[C@@H](O)[C@H]1O
Human alphaherpesvirus 1 [1]
  IC50: > 500 µM
[2]
  Toxicity: > 500 µM
Human alphaherpesvirus 2
  IC50: > 500 µM

## O=c1nc(OC(F)F)c(F)cn1[C@@H]1O[C@H](CO)[C@@H](O)[C@@H]1O
Human alphaherpesvirus 1 [1]
  IC50: 110 µM
[2]
  Toxicity: > 500 µM
Human alphaherpesvirus 2
  IC50: 300 µM

## Nc1nc2c(ncn2COCCO)c(=O)[nH]1 [ACYCLOVIR]
Human alphaherpesvirus 1 [1]
  IC50: 0.48 µM
Human alphaherpesvirus 2
  IC50: 1.6 µM
[3]
  IC50: 360 µM

## CCc1cn([C@H]2C[C@H](O)[C@@H](CO)O2)c(=O)[nH]c1=O [EDOXUDINE]
Human alphaherpesvirus 1 [1]
  IC50: 10 µM
[2]
  Toxicity: > 1000 µM
Human alphaherpesvirus 2
  IC50: 14.5 µM

## O=c1nc(OC(F)F)c(/C=C/Br)cn1C1O[C@H](CO)[C@@H](O)[C@@H]1O (some centres not stated)
Human alphaherpesvirus 1 [1]
  IC50: 1.1 µM
[2]
  Toxicity: > 500 µM
Human alphaherpesvirus 2
  IC50: > 500 µM

## O=c1nc(OC(F)F)c(Br)cn1[C@@H]1O[C@H](CO)[C@@H](O)[C@@H]1O
Human alphaherpesvirus 1 [1]
  IC50: 3.6 µM
[2]
  Toxicity: > 1000 µM
Human alphaherpesvirus 2
  IC50: 17.6 µM

## O=c1nc(OC(F)F)ccn1[C@@H]1O[C@H](CO)[C@@H](O)[C@H]1O
Human alphaherpesvirus 1 [1]
  IC50: > 1000 µM
[2]
  Toxicity: > 1000 µM
Human alphaherpesvirus 2
  IC50: > 1000 µM

## O=c1nc(OC(F)F)c(Br)cn1[C@@H]1O[C@H](CO)[C@@H](O)[C@H]1O
Human alphaherpesvirus 1 [1]
  IC50: > 250 µM
[2]
  Toxicity: > 250 µM
Human alphaherpesvirus 2
  IC50: > 250 µM

## O=c1nc(OC(F)F)c(F)cn1[C@@H]1O[C@H](CO)[C@@H](O)[C@H]1O
Human alphaherpesvirus 1 [1]
  IC50: 500 µM
[2]
  Toxicity: > 500 µM
Human alphaherpesvirus 2
  IC50: > 500 µM

## Cc1cn(C2O[C@H](CO)[C@@H](O)[C@@H]2O)c(=O)nc1OC(F)F (some centres not stated)
Human alphaherpesvirus 1 [1]
  IC50: 0.8 µM
[2]
  Toxicity: > 1000 µM
Human alphaherpesvirus 3
  IC50: 1 µM
Human alphaherpesvirus 2
  IC50: 3 µM
Human betaherpesvirus 5
  IC50: > 500 µM
Human alphaherpesvirus 1 [4]
  IC50: > 500 µM

## O=c1nc(OC(F)F)c(I)cn1[C@@H]1O[C@H](CO)[C@@H](O)[C@@H]1O
Human alphaherpesvirus 1 [1]
  IC50: 29 µM
[2]
  Toxicity: > 1000 µM
Human alphaherpesvirus 2
  IC50: 82 µM

## CCc1cn(C2O[C@H](CO)[C@@H](O)[C@@H]2O)c(=O)nc1OC(F)F (some centres not stated)
Human alphaherpesvirus 1 [1]
  IC50: 27 µM
[2]
  Toxicity: > 500 µM
Human alphaherpesvirus 2
  IC50: 210 µM

## O=c1[nH]c(=O)n([C@H]2C[C@H](O)[C@@H](CO)O2)cc1/C=C/Br [BRIVUDINE]
Human alphaherpesvirus 1 [1]
  IC50: 0.05 µM
Human alphaherpesvirus 2
  IC50: 27 µM
[3]
  IC50: 170 µM

## Cc1cn([C@H]2C[C@H](O)[C@@H](CO)O2)c(=O)nc1OC(F)F
Human alphaherpesvirus 1 [1]
  IC50: > 1000 µM
[2]
  Toxicity: > 1000 µM
Human alphaherpesvirus 2
  IC50: > 1000 µM

## Cc1cn([C@@H]2O[C@H](CO)[C@@H](O)[C@@H]2O)c(=O)[nH]c1=O
Human alphaherpesvirus 1 [1]
  IC50: 0.64 µM
[2]
  Toxicity: > 1000 µM
Human alphaherpesvirus 3
  IC50: 0.53 µM
Human alphaherpesvirus 2
  IC50: 1.65 µM
Human betaherpesvirus 5
  IC50: > 500 µM
Human alphaherpesvirus 1 [4]
  IC50: > 500 µM
